# Test results taken from ChEMBL document CHEMBL1129639, “Synthesis and cardiotonic activity of novel pyrimidine derivatives: crystallographic and quantum chemical studies” (J Med Chem, 1996).
# Experiments:
# Type in all cases: functional
# Cavia porcellus [1] = species: Cavia porcellus; test: Compound was evaluated for its effect on the frequency rate of spontaneously beating atria from Reserpine-treated guinea pigs as percentage variation from the control at different concentration of 3 x 10E-4 M
# Method in brief: (§1)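 Atria from reserpine-treated guinea pigs (reserpine 2 mg/kg ip, 48 and 24 h before death; only tyramine-unresponsive preparations used). Bath solution at 29 °C, gassed 95% O2/5% CO2, pH 7.5, resting tension […]. After 90 min equilibration, compound added cumulatively, 5 min per concentration. Isometric developed-tension amplitude or beating rate given as % variation from untreated control. Mean ± SEM, 6-10 assays.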
# Cavia porcellus [2] = species: Cavia porcellus; test: Effect on the contractile force of spontaneously beating atria from Reserpine-treated guinea pigs as percentage variation from the control at concentration of 10E-6 M; method in brief: as §1
# Cavia porcellus [3] = species: Cavia porcellus; test: Effect on the contractile force of spontaneously beating atria from Reserpine-treated guinea pigs as percentage variation from the control at concentration of 10E-3 M; method in brief: as §1
# Cavia porcellus [4] = species: Cavia porcellus; test: Effect on the contractile force of spontaneously beating atria from Reserpine-treated guinea pigs as percentage variation from the control at concentration of 3 x 10E-4 M; method in brief: as §1
# Cavia porcellus [5] = species: Cavia porcellus; test: Compound was evaluated for its effect on the frequency rate of spontaneously beating atria from Reserpine-treated guinea pigs as percentage variation from the control at different concentration of 10E-3 M; method in brief: as §1
# Cavia porcellus [6] = species: Cavia porcellus; test: Effect on the contractile force of spontaneously beating atria from Reserpine treated guinea pigs as percentage variation from the control at concentration of 10E-4 M; method in brief: as §1
# Cavia porcellus [7] = species: Cavia porcellus; test: Compound was evaluated for its effect on the frequency rate of spontaneously beating atria from Reserpine-treated guinea pigs as percentage variation from the control at different concentration of 10E-4 M; method in brief: as §1
# Cavia porcellus [8] = species: Cavia porcellus; test: Compound was evaluated for its effect on the frequency rate of spontaneously beating atria from Reserpine-treated guinea pigs as percentage variation from the control at different concentration of 3 x 10E-5 M; method in brief: as §1
# Cavia porcellus [9] = species: Cavia porcellus; test: Effect on the contractile force of spontaneously beating atria from Reserpine-treated guinea pigs as percentage variation from the control at concentration of 3 x 10E-5 M; method in brief: as §1
# Cavia porcellus [10] = species: Cavia porcellus; test: Compound was evaluated for its effect on the frequency rate of spontaneously beating atria from Reserpine-treated guinea pigs as percentage variation from the control at different concentration of 10E-5 M; method in brief: as §1
# Cavia porcellus [11] = species: Cavia porcellus; test: Effect on the contractile force of spontaneously beating atria from Reserpine-treated guinea pigs as percentage variation from the control at concentration of 3 x 10E-6 M; method in brief: as §1
# Cavia porcellus [12] = species: Cavia porcellus; test: Compound was evaluated for its effect on the frequency rate of spontaneously beating atria from Reserpine-treated guinea pigs as percentage variation from the control at different concentration of 3 x10E-6 M; method in brief: as §1
# Cavia porcellus [13] = species: Cavia porcellus; test: Effect on the contractile force of spontaneously beating atria from Reserpine-treated guinea pigs as percentage variation from the control at concentration of 10E-5 M; method in brief: as §1
# Cavia porcellus [14] = species: Cavia porcellus; test: Compound was evaluated for its effect on the frequency rate of spontaneously beating atria from Reserpine-treated guinea pigs as percentage variation from the control at different concentration of 10E-6 M; method in brief: as §1
# Cavia porcellus [15] = species: Cavia porcellus; test: Compound was evaluated for its effect on the frequency rate of spontaneously beating atria from Reserpine-treated guinea pigs as percentage variation from the control at concentration of 3 x 10E-4 M; method in brief: as §1
# Cavia porcellus [16] = species: Cavia porcellus; test: Compound was evaluated for its effect on the contractile force of spontaneously beating atria from Reserpine-treated guinea pigs as percentage variation from the control at concentration 10E-3 M; method in brief: as §1
# Cavia porcellus [17] = species: Cavia porcellus; test: Compound was evaluated for its effect on the frequency rate of spontaneously beating atria from Reserpine-treated guinea pigs as percentage variation from the control at concentration of 10e-6 M; method in brief: as §1
# Cavia porcellus [18] = species: Cavia porcellus; test: Compound was evaluated for its effect on the frequency rate of spontaneously beating atria from Reserpine-treated guinea pigs as percentage variation from the control at concentration of 3 x 10E-5 M; method in brief: as §1
# Cavia porcellus [19] = species: Cavia porcellus; test: Effect on the frequency rate of spontaneously beating atria from Reserpine-treated guinea pigs as percentage variation from the control at concentration of 10E-4 M; method in brief: as §1
# Cavia porcellus [20] = species: Cavia porcellus; test: Effect on the frequency rate of spontaneously beating atria from Reserpine-treated guinea pigs as percentage variation from the control at concentration of 10E-3 M; method in brief: as §1
# Cavia porcellus [21] = species: Cavia porcellus; test: Effect on the frequency rate of spontaneously beating atria from Reserpine-treated guinea pigs as percentage variation from the control at concentration of 10E-5 M; method in brief: as §1
# Cavia porcellus [22] = species: Cavia porcellus; test: Compound was evaluated for its effect on the frequency rate of spontaneously beating atria from Reserpine-treated guinea pigs as percentage variation from the control at concentration of 3 x 10E-6 M; method in brief: as §1
smiles,measurement,setting,value
CN(C)c1ncccn1,Variation,Cavia porcellus [1],17.44%
same,Variation,Cavia porcellus [2],0%
same,Variation,Cavia porcellus [3],41.66%
same,Variation,Cavia porcellus [4],37.73%
same,Variation,Cavia porcellus [5],25.17%
same,Variation,Cavia porcellus [6],15.08%
same,Variation,Cavia porcellus [7],9.72%
same,Variation,Cavia porcellus [8],3.72%
same,Variation,Cavia porcellus [9],11.63%
same,Variation,Cavia porcellus [10],1.33%
same,Variation,Cavia porcellus [11],4.92%
same,Variation,Cavia porcellus [12],0%
same,Variation,Cavia porcellus [13],9.17%
same,Variation,Cavia porcellus [14],0%
CCOC(=O)c1cnc(N(C)C)nc1C,Variation,Cavia porcellus [15],10.71%
same,Variation,Cavia porcellus [2],2.79%
same,Variation,Cavia porcellus [16],-49.52%
same,Variation,Cavia porcellus [4],-25.87%
same,Variation,Cavia porcellus [17],-3.57%
same,Variation,Cavia porcellus [6],-21.41%
same,Variation,Cavia porcellus [18],3.57%
same,Variation,Cavia porcellus [9],15.88%
same,Variation,Cavia porcellus [19],7.14%
same,Variation,Cavia porcellus [20],-17.85%
same,Variation,Cavia porcellus [11],7.12%
same,Variation,Cavia porcellus [21],0%
same,Variation,Cavia porcellus [13],9.91%
same,Variation,Cavia porcellus [22],0%
